Legend:
[1] = target: Adenosine receptor A2a (Rattus norvegicus, UniProt P30543); experiment: Displacement of specific [3H]- CGS-21680 in rat striatal membranes A2a receptor; format: cell membranes, Membrane
Method in brief: (§1)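 Rat striatal membranes; [3H]CGS 21680 binding at A2a receptors. Adenosine deaminase (3 units/mL) present during membrane preparation, which includes a 30 °C, 30 min incubation, and during radioligand incubation.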

[2] = target: T1, Adenosine receptor A3 (Rattus norvegicus, UniProt P28647); experiment: Displacement of specific [125]AB-MECA binding in membranes of CHO cells stably transfected with the rat A3-cDNA; format: cell membranes
T1 sequence (P28647 whole entry): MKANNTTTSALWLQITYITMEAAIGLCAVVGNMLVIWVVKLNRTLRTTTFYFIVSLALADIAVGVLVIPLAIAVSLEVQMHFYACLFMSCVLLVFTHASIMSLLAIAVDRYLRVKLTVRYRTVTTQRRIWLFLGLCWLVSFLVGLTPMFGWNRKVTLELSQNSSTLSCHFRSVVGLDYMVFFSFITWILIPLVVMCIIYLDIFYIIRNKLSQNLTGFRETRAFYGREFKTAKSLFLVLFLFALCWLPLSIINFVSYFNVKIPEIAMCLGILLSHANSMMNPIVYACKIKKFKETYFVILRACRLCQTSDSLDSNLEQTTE

[3] = target: T2, Adenosine receptor A1 (Rattus norvegicus, UniProt P25099); experiment: Tested for the displacement of specific [3H]PIA in rat brain membranes of A1 receptor; format: cell membranes
T2 sequence (P25099 whole entry): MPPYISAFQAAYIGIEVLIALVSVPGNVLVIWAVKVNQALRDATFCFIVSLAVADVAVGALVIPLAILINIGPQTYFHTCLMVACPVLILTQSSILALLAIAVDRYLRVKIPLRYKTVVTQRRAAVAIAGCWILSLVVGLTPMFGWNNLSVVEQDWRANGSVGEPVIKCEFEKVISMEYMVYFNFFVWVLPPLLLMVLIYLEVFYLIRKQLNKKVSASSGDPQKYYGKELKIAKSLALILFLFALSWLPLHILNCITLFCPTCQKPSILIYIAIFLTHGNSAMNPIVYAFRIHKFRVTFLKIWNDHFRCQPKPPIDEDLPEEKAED

[4] = target: Adenosine receptors; A1 & A3 (Rattus norvegicus) (UniProt P25099+P28647); experiment: Selectivity ratio (Ki's)for A1 and A3 receptors in rat brain; format: tissue-based
Method in brief: (§2)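 Ratio of Ki values from rat A1 (cortical, [3H]PIA) or A2a (striatal, [3H]CGS 21680) binding over Ki from rat A3 binding ([125I]AB-MECA, CHO membranes). Where one value is only a percent displacement, a conservative boundary estimate of the ratio is given.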

[5] = target: Adenosine receptor A2a and A3 (Rattus norvegicus) (UniProt P30543+P28647); experiment: Selectivity for A2a and A3 receptors in rat brain as ratio of Ki; format: tissue-based; method in brief: as §2
[6] = target: Adenosine receptor A2a (Rattus norvegicus) (UniProt P30543); experiment: Displacement of [3H]CGS-21680 from A2a receptor of rat striatal membrane at 10e-5 M; method in brief: as §1
[7] = target: Adenosine receptor A2a (Rattus norvegicus) (UniProt P30543); experiment: Displacement of specific [3H]- CGS-21680 in rat striatal membranes A2a receptor at 10e-4 M concentration; format: cell membranes; conditions: Membrane
[8] = target: T3, Adenosine receptor A1 (Rattus norvegicus) (UniProt P25099); experiment: Percent displacement of [3H]PIA from A1 receptor of rat brain membrane at 10e-4 M
T3 sequence (whole entry): T2 sequence (P25099 whole entry)
Method in brief: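 A1 receptor binding in rat cortical membranes with [3H]-(R)-PIA. Adenosine deaminase (3 units/mL) present during membrane preparation, which includes a 30 °C, 30 min incubation, and during radioligand incubation. Result given as displacement of specific binding, as Ki or as percent displacement at the stated concentration.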

[9] = target: Adenosine receptor A2a (Rattus norvegicus) (UniProt P30543); experiment: Displacement of [3H]CGS-21680 from A2a receptor of rat striatal membrane at 10e-4 M; method in brief: as §1
[10] = target: Adenosine receptor A2a (Rattus norvegicus) (UniProt P30543); experiment: Displacement of [3H]- CGS-21680 from A2a receptor of rat striatal membrane at 3*10e-4 M; method in brief: as §1

Adenosine receptor A2a and A3 (Rattus norvegicus), sequence (P30543 whole entry, looked up, one chain of several): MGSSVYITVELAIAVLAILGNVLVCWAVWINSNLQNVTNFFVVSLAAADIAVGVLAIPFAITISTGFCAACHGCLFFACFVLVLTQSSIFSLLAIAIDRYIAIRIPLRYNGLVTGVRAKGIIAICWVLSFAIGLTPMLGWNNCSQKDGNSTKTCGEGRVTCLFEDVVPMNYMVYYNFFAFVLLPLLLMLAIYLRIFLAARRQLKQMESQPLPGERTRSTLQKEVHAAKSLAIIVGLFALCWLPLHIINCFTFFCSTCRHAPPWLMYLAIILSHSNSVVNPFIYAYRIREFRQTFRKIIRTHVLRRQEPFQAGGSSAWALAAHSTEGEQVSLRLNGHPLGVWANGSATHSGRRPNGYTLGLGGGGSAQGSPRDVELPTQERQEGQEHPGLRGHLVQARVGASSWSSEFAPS
Adenosine receptor A2a (Rattus norvegicus), sequence (P30543 whole entry): as the sequence (P30543 whole entry, looked up, one chain of several) above
Adenosine receptor A2a, sequence (P30543 whole entry): as the sequence (P30543 whole entry, looked up, one chain of several) above

| SMILES | Ki [1] | Ki [2] | Ki [3] | Selectivity ratio [4] | Selectivity ratio [5] | inhibition [6] | inhibition [7] | inhibition [8] | inhibition [9] | inhibition [10] |
| --- | --- | --- | --- | --- | --- | --- | --- | --- | --- | --- |
| CCCCn1c(=O)c2c(ncn2C2O[C@H](C(=O)NCC)[C@@H](O)[C@H]2O)n(CCCC)c1=O (some centres not stated) | 38.1 µM | 0.602 µM | 6.21 µM | 10 | 63 |  |  |  |  |  |
| CCCCn1c(=O)c2c(ncn2C2O[C@H](CO)[C@@H](O)[C@H]2O)n(Cc2ccccc2)c1=O (some centres not stated) | 8.67 µM | 12.9 µM | 2.19 µM | 0.17 | 0.67 |  |  |  |  |  |
| CCCCCCn1c(=O)c2c(ncn2C2O[C@H](CO)[C@@H](O)[C@H]2O)n(CCCCCC)c1=O (some centres not stated) |  | 43 µM | 9.75 µM | 0.23 |  | 7.8% |  |  |  |  |
| CCCCn1c(=O)c2c(ncn2C2O[C@H](C(=O)N(C)C)[C@@H](O)[C@H]2O)n(CCCC)c1=O (some centres not stated) | 53.5 µM | 228 µM | 9.1 µM | 0.04 | 0.23 |  |  |  |  |  |
| CCCCn1c(=O)c2c(ncn2C2O[C@H](CO)[C@@H](O)[C@H]2O)n(CCCC)c1=O (some centres not stated) | 19.5 µM | 6.03 µM | 4.19 µM | 0.69 | 3.2 |  |  |  |  |  |
| CCCCn1c(=O)c2c(ncn2C2O[C@H](CO)[C@@H](O)[C@H]2O)n(CCCC)c1=S (some centres not stated) | 4.25 µM | 1.4 µM | 2.25 µM | 1.6 | 3 |  |  |  |  |  |
| CCCn1c(=O)c2c(ncn2C2O[C@H](CO)[C@@H](O)[C@H]2O)n(CCC)c1=O (some centres not stated) |  | 81.2 µM | 15.9 µM | 0.2 | > 1 |  | 32% |  |  |  |
| CCCCCn1c(=O)c2c(ncn2C2O[C@H](C(=O)NC)[C@@H](O)[C@H]2O)n(CCCCC)c1=O (some centres not stated) |  | 2.63 µM |  | 4.3 | > 1 |  | 2% |  |  |  |
| CCCCn1c(=O)c2c(ncn2C2O[C@H](C(N)=O)[C@@H](O)[C@H]2O)n(CCCC)c1=O (some centres not stated) | 54.9 µM | 15.3 µM |  | 0.2 | 3.6 |  |  |  |  |  |
| CCCCCn1c(=O)c2c(ncn2C2O[C@H](CO)[C@@H](O)[C@H]2O)n(CCCCC)c1=O (some centres not stated) | 47.3 µM | 4.81 µM | 8.79 µM | 1.8 | 9.8 |  |  |  |  |  |
| COc1nc2c(c(=O)n(C)c(=O)n2C)n1C1O[C@H](CO)[C@@H](O)[C@H]1O (some centres not stated) |  | 0.074 µM |  | > 1 | > 1 |  | 4% | 21% |  |  |
| CCCCCCn1c(=O)c2c(ncn2C2O[C@H](C(=O)NC)[C@@H](O)[C@H]2O)n(CCCCCC)c1=O (some centres not stated) |  | 10.3 µM | 30.8 µM | 3 | > 10 |  | 0% |  |  |  |
| Cn1c(=O)c2c(ncn2C2O[C@H](CO)[C@@H](O)[C@H]2O)n(C)c1=O (some centres not stated) |  | 89.4 µM | 27 µM | 0.3 | > 1 |  |  |  | 2% |  |
| CCCCn1c(=O)c2c(ncn2C2O[C@H](C(=O)OC)[C@@H](O)[C@H]2O)n(CCCC)c1=O (some centres not stated) |  | 3.23 µM | 3.72 µM | 1.2 | > 1 |  |  |  |  | 0% |

— ChEMBL document CHEMBL1127734, “Selective ligands for rat A3 adenosine receptors: structure-activity relationships of 1,3-dialkylxanthine 7-riboside derivatives” (J Med Chem, 1994)
